Compound activity from PubChem.
M4 PAM = potentiates acetylcholine response at human M4 receptor; P08173; CHO-K1 hM4/Gqi5, Fluo-8 calcium fluorescence, ACh EC20; 0% = ACh EC20, 100% = maximal ACh; activation, % at 3 µM; 360,000 compounds, 0.4% hits;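 active means activation above its plate's cutoff, the mean activation of sample wells plus 3 SD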
CHRM5 agonist = CHRM5 agonism in calcium assay; P08912; CHO-K1 hM5 cells, Fluo-8 calcium fluorescence; 0% DMSO wells, 100% maximal acetylcholine response; activation, % at 3 µM; 360,000 compounds, 0.19% hits; AID 624037;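 active means activation above the run's mean over test compounds plus 3 SD, cut at about 23% in these data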;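 further: signal is peak over basal fluorescence ratio across the kinetic read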
Target sequence (P08912 whole entry, looked up): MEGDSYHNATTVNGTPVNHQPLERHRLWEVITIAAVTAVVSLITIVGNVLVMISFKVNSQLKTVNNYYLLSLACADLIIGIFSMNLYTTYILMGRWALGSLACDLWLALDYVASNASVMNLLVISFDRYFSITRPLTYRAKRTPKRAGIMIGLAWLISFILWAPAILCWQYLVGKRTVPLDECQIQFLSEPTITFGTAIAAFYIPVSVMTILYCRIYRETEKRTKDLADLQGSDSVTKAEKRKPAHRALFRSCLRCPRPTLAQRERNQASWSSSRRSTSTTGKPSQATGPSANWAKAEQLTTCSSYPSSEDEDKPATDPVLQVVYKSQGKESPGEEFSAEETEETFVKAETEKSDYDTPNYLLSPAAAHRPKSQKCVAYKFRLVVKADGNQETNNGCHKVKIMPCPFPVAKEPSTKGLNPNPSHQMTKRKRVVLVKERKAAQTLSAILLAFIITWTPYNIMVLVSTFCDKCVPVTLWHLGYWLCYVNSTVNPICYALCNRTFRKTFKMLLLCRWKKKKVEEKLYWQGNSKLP
M4 antag = blocks acetylcholine activation of human M4 receptor | P08173 | CHO-hM4 cells, ACh EC80, Fluo-8 calcium fluorescence | inhibition, % at 3 µM | 360,000 compounds, 0.73% hits | AID 624125;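 active means inhibition above its plate's cutoff, the mean inhibition of sample wells plus 3 SD, cut at about 27% in these data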;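 further: 0% = acetylcholine EC80 with DMSO and 100% = DMSO without agonist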
CHRM5 antagonist = CHRM5 antagonism in calcium assay. 360,000 compounds, 0.59% hits. P08912. inhibition, % at 3 µM. CHO-hM5 cells, Fluo-8 calcium fluorescence, ACh EC80;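 active means inhibition above a per-plate cutoff, the mean of that plate's test compounds plus 3 SD, cut at about 27% in these data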;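 further: 0% = acetylcholine EC80 with DMSO and 100% = DMSO without agonist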
M4 ag = CHRM4 agonism in calcium assay. P08173. AID 624127. CHO-K1 hM4/Gqi5, Fluo-8 calcium fluorescence; vehicle 0%, full acetylcholine response 100%. activation, % at 3 µM. 360,000 compounds, 0.14% hits;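 active means activation above the run mean over all test wells plus 3 SD, cut at about 32% in these data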;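 further: peak over basal fluorescence ratio per well then scaled between controls; 0% = DMSO wells and 100% = acetylcholine at EC100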
CHRM5 PAM = positive allosteric modulators of human muscarinic M5 receptor; CHO-K1 hM5, Fluo-8 calcium, ACh EC20 PAM; 0% = ACh EC20, 100% = ACh EC100; 360,000 compounds, 0.3% hits; activation, % at 3 µM;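 active means activation above the run cutoff, the mean activation of all test compounds plus 3 SD, cut at about 18% in these data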
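Assay system: CHO-K1 hM5 cells / Incubation: Fluo-8 loading 80 min at 37 °C plus 30 min room temperature / Technique: Fluo-8 calcium dye fluorescence, kinetic read / Repeats: single replicate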
Active calls of the source: *. Rows were chosen to be rich in hits. Some 1.8% of all compounds tested hit in one or more screens of this group.

SMILES	M4 PAM	CHRM5 agonist	M4 antag	CHRM5 antagonist	M4 ag	CHRM5 PAM
COc1ccc(N2CCN(S(=O)(=O)c3ccc4c(c3)CC(C)N4C(=O)C3CC3)CC2)cc1 (stereo unspecified)	-6	-3	8	27*	0	-13
C[n+]1cn(CC(O)COCc2ccccc2)c2ccccc21 (stereo unspecified)	1	-2	-8	-1	1	0
COc1ccc(C=O)c(-c2c(CCO)sc3ccccc23)c1	13	-1	1	-8	-1	7
CC[C@H](C)Cc1cn([C@@H](CCCN=C(NC(=O)OC(C)(C)C)NC(=O)OC(C)(C)C)C(=O)NCCCCCCCCCCC(=O)N2CCN(C(=O)OC(C)(C)C)CC2)nn1	-14	-11	36*	6	1	-5
CN(C(=O)CSc1nc2ccc(Cl)cc2[nH]1)C1CCS(=O)(=O)C1 (stereo unspecified)	7	1	4	-4	0	23*
Cn1c(CNC(=O)c2ccc(Cl)cc2)nnc1SCC(=O)NC1CCCC1	0	-3	-7	3	1	0
O=C(/C=C/c1cc2ccccc2o1)c1ccccc1O	8	-10	-12	5	-1	-8
CCCCNc1c(-c2ccc(Sc3ccc(OC)cc3)cc2)nc2cc(C)ccn12	-13	-5	44*	11	4	-13
CC1(C(=O)Nc2ccc3c(c2)OCCO3)CCN1C(=O)Cc1ccc(-c2ccccc2)cc1 (stereo unspecified)	-4	6	15	30*	10	-14
O=C(c1ccc(Br)s1)N1CCc2ccccc2C1	3	-7	-2	-4	1	19*
CCOC(=O)N1CCN(C(=O)CSCC(=O)Nc2nc(-c3ccc(-c4ccccc4)cc3)cs2)CC1	-9	8	5	44*	19	-22
O=C(NCCCc1ccccc1)c1ccc(Br)o1	31*	-4	6	1	0	6
CN(C1=NS(=O)(=O)c2ccccc21)c1ccc(OC(=O)c2ccncc2)cc1	4	-13	-3	4	2	-18
C=C1CC2C(=O)N(Cc3ccccc3)C(C(=O)OCC)(C(=O)OCC)C1N2C(=O)OC(C)(C)C (stereo unspecified)	3	-6	-2	12	-1	3
CCOC(=O)CSc1ccc(C(=O)NCCCN2CCOCC2)cc1[N+](=O)[O-]	-17	-8	27*	10	0	3
CC1CCCCN1C(=O)CSc1nc(N)cc(=O)[nH]1 (stereo unspecified)	3	-2	10	-5	1	4
COc1ccc(S(=O)(=O)N(CC(=O)O)c2ccccc2)cc1	22*	2	-12	-1	2	4
Cc1nc(CN(C)C(=O)c2ccccc2OC2CCN(S(C)(=O)=O)CC2)cs1	-2	2	2	4	0	-2
C=CCN(c1ccccc1OC)S(=O)(=O)c1cccc(C(=O)OCC(=O)c2c(N)n(C)c(=O)n(C)c2=O)c1	-13	-3	14	27*	15	-34
CC(=O)c1ccc(NC(=O)c2ccc(C)c(S(=O)(=O)N3CCOCC3)c2)cc1	-5	2	-18	3	18	-10
CCOC(=O)c1c(NC(=O)c2ccco2)sc2c1CCCCC2	4	1	-1	9	-2	-1
Cc1nc(-c2ccc(S(=O)(=O)Nc3ccc(S(N)(=O)=O)cc3)cc2)co1	14*	-1	-8	-16	1	21*
Cc1ccc(NC(=O)COC(=O)CC2SC(N3CCCC3)=NC2=O)cc1 (stereo unspecified)	5	-1	1	4	1	5
O=[N+]([O-])c1ccc2c(c1)Cc1cc(F)ccc1-2	4	-2	3	-4	1	0
Cc1ccc(CNc2ncc(-c3ccc4c(c3)OCO4)n2C)cc1	-28	-7	28*	5	0	-12
SMILES	M4 PAM	CHRM5 agonist	M4 antag	CHRM5 antagonist	M4 ag	CHRM5 PAM
COc1ccc(OC)c(CCNC(=O)c2ccc3c(c2)N(Cc2ccc(F)cc2)CCS3)c1	-4	-5	8	17	0	-7
OC1(c2cccs2)CN(c2ccc(Cl)cc2)C2=[N+]1CCCC2 (stereo unspecified)	-24	-18	30*	29*	1	-32
S=C(Nc1cccc2ccccc12)NN1CCCCCC1	-17	-10	35*	9	-1	-27
CCC(C)NC(=O)C1c2ccccc2C(=O)N1Cc1ccccc1OC (stereo unspecified)	11	3	-8	-12	0	30*
COC(=O)c1c(Sc2ccccc2)c2ccccc2n1C	-6	58*	-4	24	-1	-19
CC1=NN(c2ccccc2)C(=O)/C1=C\C=C1\N(C)c2ccccc2C1(C)C	2	17	4	12	10	-7
CCOc1ccc(NC(=O)CCC(=O)NNC(=O)COc2ccc(C)cc2)cc1	-3	-2	1	30*	11	-16
CCN(CC)CCOC(=O)c1ccc(NC(=O)c2ccc(Cl)c(S(=O)(=O)N3CCCCCC3)c2)cc1	-21	-17	36*	37*	5	-33
COc1ccccc1-c1sc2cc3c(cc2c1-c1ccc(OCCN2CCCCC2)cc1)OCO3	0	-5	35*	7	7	-12
O=C(Nc1ccc(Oc2ccccc2)nc1)C1CCN(Cc2cccc(F)c2)CC1	-2	-4	1	31*	6	-13
CC(=O)Nc1ccccc1-c1nc2cc(C#N)c(C#N)cc2[nH]c1=O	0	-2	-5	11	2	-4
CCN(CC)C(=O)N1c2ccccc2C=Cc2ccccc21	-8	-8	4	-1	-3	-9
Cc1ccc(C(=O)N(Cc2ccccc2)C(C)(C)C)cc1C	-15	-9	37*	20	-2	-20
CC(NC(=O)c1ccccc1)C(=O)OCn1nnc2ccccc2c1=O (stereo unspecified)	12	-4	-14	-8	1	20*
CCOc1ccc2c(c1)N(C(=O)CN1C(=O)CCC1=O)C(C)(C)C=C2C	10	-7	-5	-5	-2	3
CN(CC(=O)Nc1ccccc1Br)C(=O)COc1ccc2ccccc2c1	-4	5	2	0	9	-6
CC1CCN(c2ccccc2NC(=O)c2ccc(C#N)cc2F)CC1	23*	-2	-2	-3	-1	2
CC(C)C(NC(=O)c1ccccc1)C(=O)OCn1nnc2ccccc2c1=O (stereo unspecified)	3	3	-4	-5	10	2
CNC(=O)CN(c1ccc(OC)cc1)S(=O)(=O)c1ccc(F)cc1	20*	-6	-11	-7	0	28*
